Laboratory results as given in paper PMC6044914 (ACS Omega, 2017).
Values after ≈ are worked out from the molar mass of the structure shown. Read-outs that look alike come from different tables or passages of the source.

Columns and labels:
Vero cells = conditions: African green monkey
[1] = tested on: nonreplicating M. tuberculosis (nutrient starvation); conditions: previous work; cited from earlier work
[2] = tested on: M. tuberculosis H37Rv (London Pride); assay: microbe, parasite or virus in culture; format: cell-based, Mycobacterium tuberculosis; conditions: for MIC: Mycobacterium tuberculosis, H37RV; for activity against M. tuberculosis (in words): SAR discussion
[3] = rats; rapidly metabolized; cited from earlier work
[4] = Pharmacokinetic profiling in the rat; format: in vivo; conditions: plasma; for bioavailability: oral; for AUC: po
[5] = tested on: replicating M. tuberculosis; assay: Kill kinetics in replicating conditions; format: cell-based, Mycobacterium tuberculosis; conditions: for bactericidal activity against replicating M. tuberculosis (in words): aerobic conditions; for concentration at which bactericidal, replicating M. tuberculosis: bactericidal = at least 3 logs kill in 21 days
B. subtilis Marburg = assay: Spectrum, MIC99 by serial dilution agar method; format: cell-based; conditions: Bacillus subtilis, read-out: MIC (μM) B. subtilis
Summary of the method: (§1)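 Serial-dilution agar MIC99 with test compound in the agar. Organisms were grown on different media: B. subtilis Marburg on nutrient agar, E. coli DH5α and S. aureus RN4220 on LB agar, M. smegmatis mc2155 on Middlebrook 7H10 + 10% v/v OADC, P. aeruginosa BAA 47 PA0 on tryptic soy agar, S. cerevisiae Y187 on YPD agar. Late-log culture was plated and incubated at 37 °C until large colonies formed on no-compound plates. MIC99 is the lowest concentration giving <1% growth.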

S. aureus RN4220 = assay: Spectrum, MIC99 by serial dilution agar method; format: cell-based, Staphylococcus aureus; conditions: for MIC: Staphylococcus aureus, RN4220, read-out: MIC (μM) St. aureus
Summary of the method: as §1

E. coli DH5α = assay: Spectrum, MIC99 by serial dilution agar method; format: cell-based; conditions: Escherichia coli, read-out: MIC (μM) E. coli
Summary of the method: as §1

S. cerevisiae Y187 = assay: Spectrum, MIC99 by serial dilution agar method; format: cell-based, Saccharomyces cerevisiae; conditions: for MIC: Saccharomyces cerevisiae, Y187, read-out: MIC (μM) Sa. cerevisiae
Summary of the method: as §1

P. aeruginosa BAA 47 PA0 = assay: Spectrum, MIC99 by serial dilution agar method; format: cell-based; conditions: Pseudomonas aeruginosa, BAA47, read-out: MIC (μM) P. aeruginosa
Summary of the method: as §1

M. smegmatis mc^2155 = assay: Spectrum, MIC99 by serial dilution agar method; format: cell-based, Mycobacterium smegmatis
Summary of the method: as §1

[6] = tested on: nonreplicating M. tuberculosis (nutrient starvation); assay: Kill kinetics under starvation; format: cell-based, Mycobacterium tuberculosis; conditions: for concentration at which bactericidal, nonreplicating M. tuberculosis: concentrations as low as

For `CC(=O)Oc1ccccc1C(=O)Nc1ncc([N+](=O)[O-])s1` [compound 1, 2-(5-Nitrothiazol-2-ylcarbamoyl)phenyl Acetate, reference compound], the “TC50” value (Vero cells) is given as greater than 20 µM, the “activity against nonreplicating or persistent M. tuberculosis (in words)” value [1] is given as “good activity” and the MIC ([2]; 120 h) is given as 14 µM. The MIC ([2]; read-out: minimum inhibitory concentration (MIC)) was 14 µM and the “detection in plasma or urine” value [3] was “not detectable”.

For `O=C(Nc1ncc([N+](=O)[O-])s1)c1ccccc1O` [compound 2, 2-Hydroxy-N-(5-nitrothiazol-2-yl)benzamide, reference compound], the “TC50” value (Vero cells) was greater than 20 µM, the Vd [4] was 0.698 ± 0.327 L/kg and the clearance [4] was 57.5 ± 3.3 mL/min/kg. For the same compound, the bioavailability [4] was 5.8 ± 0.1%, the AUC [4] was 167 ± 10 ng·h/mL and the MIC ([2]; 120 h) was 20 µM (≈ 5.3 µg/mL).

With `O=C(Nc1ncc([N+](=O)[O-])s1)c1ccccc1` [compound 4, N-(5-nitrothiazol-2-yl)benzamide] the Vd [4] was 0.18 ± 0.006 L/kg, the clearance [4] was 6.1 ± 0.5 mL/min/kg and the bioavailability [4] was 63.5 ± 6.9%.

For `CCC(C)(C)C(=O)Oc1ccccc1C(=O)Nc1ncc([N+](=O)[O-])s1` [compound 8, 2-((5-Nitrothiazol-2-yl)carbamoyl)phenyl 2,2-Dimethylbutanoate], the “bactericidal activity against replicating M. tuberculosis (in words)” value [5] was “rapidly bactericidal”, the “kill of replicating M. tuberculosis” value ([5]; in 7 days at 10× MIC) was greater than 4 log and the “TC50” value (Vero cells) was 6.2 µM. It also gave an MIC (B. subtilis Marburg) of 1 µM (≈ 0.363 µg/mL), an MIC (S. aureus RN4220) greater than 50 µM and an MIC (E. coli DH5α) greater than 25 µM. The MIC (S. cerevisiae Y187) was greater than 100 µM, the “improvement in activity relative to 1” value [2] was 10 fold and the MIC ([2]; 120 h) was 1.4 ± 0.07 µM (≈ 0.509 µg/mL). The “activity against M. tuberculosis (in words)” value [2] was “showed activity” and the MIC (P. aeruginosa BAA 47 PA0) was greater than 100 µM.

For `Cc1cccc(C(=O)Nc2ncc([N+](=O)[O-])s2)c1O` [compound 13, 2-Hydroxy-3-methyl-N-(5-nitrothiazol-2-yl)benzamide], the Vd [4] was 0.16 ± 0.012 L/kg, the clearance [4] was 8.96 ± 0.51 mL/min/kg and the bioavailability [4] was 72.5 ± 18.4%.

For `O=C(Nc1ncc([N+](=O)[O-])s1)c1ccccn1` [compound 19, N-(5-Nitrothiazol-2-yl)picolinamide], the “bactericidal activity against replicating M. tuberculosis (in words)” value [5] was “bactericidal”, the “concentration at which bactericidal, replicating M. tuberculosis” value [5] was no less than 5 times the MIC and the “TC50” value (Vero cells) was 20 µM. The MIC (B. subtilis Marburg) was 3.1 µM (≈ 0.776 µg/mL), the “susceptibility of M. smegmatis (in words)” value (M. smegmatis mc^2155) was “sensitive” and the MIC (S. aureus RN4220) was greater than 100 µM. For the same compound, the MIC (E. coli DH5α) was greater than 100 µM, the “susceptibility of S. cerevisiae (in words)” value (S. cerevisiae Y187) was “sensitive” and the MIC (S. cerevisiae Y187) was 12.5 µM (≈ 3.13 µg/mL). The MIC ([2]; 120 h) was 2.4 ± 0.0071 µM (≈ 0.601 µg/mL), the “activity against M. tuberculosis (in words)” value [2] was “improved activity” and the “bactericidal activity under nonreplicating conditions (in words)” value [6] was “bactericidal activity”. The “concentration at which bactericidal, nonreplicating M. tuberculosis” value [6] was no more than 1.25 × MIC and the MIC (P. aeruginosa BAA 47 PA0) was greater than 100 µM.

Compound `O=C(Nc1ncc([N+](=O)[O-])s1)C1CCCCC1` [compound 28, N-(5-Nitrothiazol-2-yl)cyclohexanecarboxamide] has a Vd [4] of 0.68 ± 0.12 L/kg, a clearance [4] of 69.8 ± 4.3 mL/min/kg and a bioavailability [4] of 17.5 ± 4.2%. For the same compound, the AUC [4] was 418 ± 96 ng·h/mL, the MIC [2] was greater than 20 µM and the “activity against M. tuberculosis (in words)” value [2] was “loss of activity”.

In the case of `O=C(Nc1ccccc1)Nc1ncc([N+](=O)[O-])s1` [compound 37, 1-(5-Nitrothiazol-2-yl)-3-phenylurea], the “bactericidal activity against replicating M. tuberculosis (in words)” value [5] is reported as “bactericidal activity”, the “concentration at which bactericidal, replicating M. tuberculosis” value [5] is reported as “equivalent to the MIC” and the “kill of replicating M. tuberculosis” value ([5]; in 21 days, at concentrations equivalent to the MIC) is reported as “at least 3 logs”. The MIC (B. subtilis Marburg) was 50 µM (≈ 13.2 µg/mL), the “susceptibility of S. aureus (in words)” value (S. aureus RN4220) was “sensitive” and the MIC (S. aureus RN4220) was 50 µM (≈ 13.2 µg/mL). The MIC (E. coli DH5α) was greater than 100 µM, the MIC (S. cerevisiae Y187) was greater than 100 µM and the MIC [2] was 17 ± 4.2 µM (≈ 4.49 µg/mL). The “activity against M. tuberculosis (in words)” value [2] was “comparable activity to the parent compound 1”, the “bactericidal activity under nonreplicating conditions (in words)” value [6] was “bactericidal activity” and the “concentration at which bactericidal, nonreplicating M. tuberculosis” value [6] was no more than 1.25 × MIC. The MIC (P. aeruginosa BAA 47 PA0) was greater than 100 µM.

For `CO[C@H]1/C=C/O[C@@]2(C)Oc3c(C)c(O)c4c(O)c(c(/C=N/N5CCN(C)CC5)c(O)c4c3C2=O)NC(=O)/C(C)=C\C=C\[C@H](C)[C@H](O)[C@@H](C)[C@@H](O)[C@@H](C)[C@H](OC(C)=O)[C@@H]1C` [rifampicin, reference compound], the “TC50” value (Vero cells) was greater than 50 µM and the MIC ([2]; 120 h) was 0.004 µM (≈ 0.00329 µg/mL).
